Compounds with a hit are over-represented: about 3.7% of the library has one in this group of screens.
hERG rescue = compounds protecting human hERG from proarrhythmic drug block; Q12809; activation (rescue from dofetilide block), less the hit threshold, % at 10 µM; hit rate 0.51% among 310,000; CHO-hERG, FluxOR thallium flux, dofetilide IC70 present; AID 1511;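 active means activation above the mean of controls blocked by dofetilide plus 5 SD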;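 further: thallium influx through hERG after potassium depolarization seen as dye fluorescence rise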
KCNK3 inh = human KCNK3 channel inhibition, primary screen | B-score at 10 µM | O14649 | CHO-KCNK3 thallium flux, FluxOR fluorescence; stronger effect = lower value | hit rate 0.84% among 340,000;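 active means B-score under library mean minus 4 SD, starting fluorescence ratio at most library mean plus 5 SD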;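 further: more negative B-score means stronger inhibition of thallium flux through KCNK3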
Kir21 inh = Kir2.1 (mouse) channel inhibition. HEK293-Kir2.1, FluxOR thallium flux fluorescence; stronger effect = lower value. hit rate 0.85% among 310,000. P35561. B-score at 10 µM;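 active means fluorescence ratio B-score at or below minus 3 SD of library scores, with starting-brightness B-score within 2 SD, cut at about -4.2 in these data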;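 further: channel flux triggered by added potassium and thallium sulfate stimulus; B-score of peak minus minimum fluorescence over baseline after thallium stimulus; more negative B-score means stronger Kir2.1 block with less thallium influx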
KCNQ1 inh = human KCNQ1 channel inhibition. AID 2642. P51787. hit rate 1.3% among 310,000. B-score at 10 µM. CHO-K1 KCNQ1, FluxOR thallium flux fluorescence; stronger effect = higher value;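 active means compounds whose thallium flux B-score, printed positive for inhibition, exceeds three library SD while starting fluorescence stays within three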;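 further: channel opened by potassium depolarization with thallium stimulus after 20 min compound exposure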
KCNK9 block = blocks the human KCNK9 two-pore domain potassium channel. HEK293 KCNK9, FluxOR thallium flux fluorescence; stronger effect = lower value. B-score at 10 µM. hit rate 1.2% among 310,000. Q9NPC2;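 active means ratio B-score over 3 SD below the library mean, with starting fluorescence within 5 SD of its mean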;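 further: negative B-score means less thallium flux so channel inhibition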
KCNQ1 act = potentiators or activators of human KCNQ1 potassium channel; P51787; CHO-K1 KCNQ1, thallium flux FluxOR fluorescence; stronger effect = higher value; B-score at 10 µM; hit rate 0.35% among 310,000; AID 2648;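 active means fluorescence ratio B-score, a plate-corrected score, at least three library SD, with initial intensity B-score within 5 SD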
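Material: CHO-K1 cells stably expressing KCNQ1. Medium: assay buffer for compound exposure, DMSO matched across wells. Reagent: K+/Tl+ depolarizing stimulus. Compound dosing: single-concentration screen. Times: 37 °C overnight plating, 90-min dark dye load, 20-min compound pretreatment. Technique: FluxOR Tl+ flux fluorescence.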
KCNQ1 inh valid = confirmation of human KCNQ1 potassium channel inhibitors | inhibition, % at 10 µM | KCNQ1 cell line, FluxOR thallium flux fluorescence | shares compounds with KCNQ1 inh | hit rate 93% among 1,600;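 active means primary screen active, with duplicate mean exceeding buffer control mean plus 3 SD of buffer wells, cut at about 28% in these data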;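 further: 0% = buffer control ratio and 100% = XE991 inhibitor control ratio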
CHO Tl flux = counter-screen for KCNQ1 inhibitors: effect in parental CHO cells. shares compounds with KCNQ1 inh. parental CHO-K1, FluxOR thallium flux fluorescence ratio; stronger effect = lower value; zero means no signal rise above baseline. hit rate 21% among 1,600. fluorescence ratio (Tl flux) at 10 µM. AID 588366;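 active means mean of duplicate thallium-flux fluorescence ratios in parental host cells more than 5 SD below the buffer control mean, cut at about 0.38 in these data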;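 further: ratio is peak minus minimum fluorescence divided by baseline fluorescence; actives read low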
KCNQ1 APC inh = confirmation of human KCNQ1 potassium channel inhibitors by electrophysiology | KCNQ1-CHO cells, automated patch clamp current | calls only at 10 µM | hit rate 20% among 490 | shares compounds with KCNQ1 inh;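 active means KCNQ1 current drop exceeding 3 SD of negative control wells, seen in both duplicate runs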;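 further: steady state current during a 2 s step from -80 to +40 mV; negative values mean current inhibition and positive values mean potentiation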
KCNQ2 inh = selectivity of KCNQ1 inhibitors: inhibition of rat KCNQ2 channel; shares compounds with KCNQ1 inh; KCNQ2 cells, FluxOR thallium flux fluorescence; inhibition, % at 10 µM; hit rate 71% among 1,600;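 active means mean percent inhibition of the KCNQ2 thallium signal more than 5 SD above the buffer-only control wells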;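 further: KCNQ2 expressed in CHO cells; 0% = buffer control wells and 100% = XE-991 inhibitor control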
KCNQ1 KCNE1 spec = selectivity of KCNQ1 inhibitors: inhibition of human KCNQ1/KCNE1 channel; shares compounds with KCNQ1 inh; KCNQ1/KCNE1 cells, FluxOR thallium flux fluorescence; inhibition, % at 10 µM; hit rate 77% among 1,600;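 active means mean percent inhibition of duplicate wells above the buffer-only control mean plus 3 SD of those controls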;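 further: 0% = buffer only wells and 100% = XE-991 inhibitor control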
* marks the source's active call; other numbers are inactive results; i = inactive; · = not tested or not shown; + = active, no number.

SMILES	hERG rescue	KCNK3 inh	Kir21 inh	KCNQ1 inh	KCNK9 block	KCNQ1 act	KCNQ1 inh valid	CHO Tl flux	KCNQ2 inh	KCNQ1 KCNE1 spec	others
Cc1cccc(C)c1OCc1cc(C(=O)N2CCN(c3ccccc3)CC2C)no1 (stereo unspecified)	-13.8	i	-1.01	8*	i	i	86.0*	0.375*	117.0%*	120.0%*
O=C(Nc1cccc(S(=O)(=O)NCc2ccco2)c1)c1cccc(Cl)c1	·	i	·	·	·	·	·	·	·	·
O=C(c1cccc(N2C(=O)C3C4C=CC(C4)C3C2=O)c1)N1CCCc2ccccc21 (stereo unspecified)	-3.7	i	-0.56	10*	i	i	0.0	0.481	i	46.5%*
O=C(Nc1ccc2[nH]ncc2c1)c1ccccc1Cl	-6.9	i	-0.08	i	i	i	·	·	·	·
Nc1ncc(Br)cc1S(=O)(=O)Nc1cc(C(F)(F)F)cc(C(F)(F)F)c1	-11.1	i	-2.9	10*	i	i	107.5*	0.455	i	i
CC(C)N1CCC2(CC1)N=C(c1ccc3c(c1)OCO3)CC(c1cc(Cl)ccc1O)N2 (stereo unspecified)	-12.7	i	-2.09	10*	i	i	49.5*	0.412	106.3%*	37.5%*
Cc1ccc(OCc2cc(C(=O)N3CCC(Oc4cccnc4)CC3)no2)cc1C	-12.9	i	0.37	7*	i	i	113.5*	0.42	83.3%*	52.0%*	KCNQ1 APC inh=i
O=C(c1cc(COc2cccc(C(F)(F)F)c2)on1)N1CCC(Oc2cccnc2)CC1	-15.7	i	1.87	8*	i	i	131.5*	0.446	96.3%*	85.0%*	KCNQ1 APC inh=i
O=C(Nc1cccc(F)c1)N(Cc1ccc(Cl)cc1)CC(O)C(F)(F)F (stereo unspecified)	-12.3	i	0.07	8*	i	i	72.5*	0.511	i	56.5%*
CC1CCN(CCCOc2ccc(Cl)cc2Br)CC1	-15.8	i	-4.46*	6*	i	i	41.5*	0.484	i	i
Cc1nn(-c2ccccc2)c2c1C(c1ccc(F)cc1F)C(C#N)=C(N)O2 (stereo unspecified)	-5.6	i	-0.45	7*	i	i	45.0*	0.506	i	52.5%*
CCC(O)C1CCN(C(=O)c2cc(COc3ccc4ncccc4c3)on2)CC1 (stereo unspecified)	-14.9	i	-0.3	8*	i	i	57.5*	0.482	99.7%*	i
O=C(CN1C(=O)c2cccc([N+](=O)[O-])c2C1=O)NCc1ccccc1	-8.4	i	-0.04	i	i	i	·	·	·	·
c1ccc(-c2noc(-c3ccccc3-c3ccccc3)n2)cc1	-8.1	i	0.41	7*	i	i	133.0*	0.401	115.3%*	193.5%*	KCNQ1 APC inh=i
CCOC(=O)c1sc(NC(=O)CCN2CC(C)OC(C)C2)c(C(=O)OCC)c1C (stereo unspecified)	-11.2	·	0.59	i	i	i	·	·	·	·
Cc1ccc[n+](CC(=O)Nc2cc(C(F)(F)F)ccc2Cl)c1	-4.4	i	0.64	i	i	i	·	·	·	·
O=c1oc2c(-c3cccc(F)c3)cc(O)cc2s1	-11.5	i	0.07	11*	i	i	73.5*	0.512	i	64.0%*
O=C(Nc1ccc(N2CCCCC2)c(Cl)c1)c1ccc2c(c1)OCCO2	-7.3	i	-0.56	9*	i	i	86.5*	0.464	98.0%*	120.5%*
Cc1c(CCOC(=O)C23CC4(C)CC(C)(CC(C)(C4)C2)C3)sc[n+]1CC(=O)c1ccccc1	-7.2	i	-0.59	i	i	i	·	·	·	·
Cc1csc2ncnc(N3CCN(S(=O)(=O)c4cccc(C(F)(F)F)c4)CC3)c12	-12.7	i	-1.31	19*	i	i	134.0*	0.425	113.0%*	129.5%*	KCNQ1 APC inh=i
C#Cc1cccc(N2C(=O)C3C4C=CC(C3C2=O)C2C(=O)N(c3cccc(C#C)c3)C(=O)C42)c1 (stereo unspecified)	·	i	·	·	·	·	·	·	·	·
CCOC(=O)N(C)c1ccc(C(O)(C(F)(F)F)C(F)(F)F)cc1	-11.6	i	0.42	8*	i	i	73.5*	0.435	79.0%*	79.5%*
O=C1NC(=O)/C(=C/c2ccc(N3CCOCC3)o2)N1	-6.3	i	0.96	i	i	i	·	·	·	·
O=c1[nH]c(/C=C\c2cccs2)nc(O)c1[N+](=O)[O-]	-6.6	i	0.46	i	i	i	·	·	·	·
Cc1cc(CN(C)Cc2ccc(OCC(O)CN(C)Cc3ccccc3)cc2)on1 (stereo unspecified)	-10.7	i	-3.23	i	i	i	·	·	·	·
SMILES	hERG rescue	KCNK3 inh	Kir21 inh	KCNQ1 inh	KCNK9 block	KCNQ1 act	KCNQ1 inh valid	CHO Tl flux	KCNQ2 inh	KCNQ1 KCNE1 spec	others
O=C(c1cc(COc2cccc3cnccc23)on1)N1CCCC(CCCO)C1 (stereo unspecified)	-24.1	i	2.33	14*	i	i	108.5*	0.466	92.3%*	44.5%*	KCNQ1 APC inh=i
CN(c1ccccc1)S(=O)(=O)c1ccc(C(=O)OCC(=O)NCc2cccs2)cc1	-11.6	i	-2.28	6*	i	i	38.5*	0.469	69.3%*	i
Fc1ccc(CNC(=S)Nc2ccc(OC(F)F)cc2)cc1	-8.0	i	-0.15	7*	i	i	56.0*	0.504	i	39.5%*
COc1ccc(CNC(=S)Nc2ccccc2)cc1Cl	-5.8	i	-1.42	i	i	i	·	·	·	·
CSc1nnc(C)c(/C=C/Nc2ccc(Cl)cc2)n1	-1.2	i	-2.94	11*	i	i	48.5*	0.429	i	87.5%*
COc1ccccc1NC(=O)C(C)OC(=O)C1CCC(C(C)(C)C)CC1 (stereo unspecified)	-5.3	i	-2.63	7*	-7.1*	i	121.5*	0.493	82.7%*	156.0%*	KCNQ1 APC inh=i
COc1ccccc1N1CCN(C(c2ccccc2Cl)c2nnnn2C(C)(C)C)CC1 (stereo unspecified)	·	i	·	·	·	·	·	·	·	·
COc1cc(OC)cc(C(=O)Nc2nc(CC(=O)NCCc3ccccc3)cs2)c1	-22.8	i	-0.46	15*	i	i	48.5*	0.418	111.3%*	103.0%*
Cc1ccccc1C(=O)Nc1ccc2c(C#N)c3nc4ccccc4nc3n2c1	-11.7	i	-0.56	8*	i	i	32.0*	0.517	63.7%*	i

Bioassay records from PubChem BioAssay.
